Published values of several laboratories.
Protocols differ between the studies behind these lines.
KIT T670I/V559D: Mast/stem cell growth factor receptor Kit (KIT, Homo sapiens, UniProt P10721, T670I/V559D)
KIT autoinhibited: Mast/stem cell growth factor receptor Kit, autoinhibited (KIT, Homo sapiens, UniProt P10721)
KIT D816V: Mast/stem cell growth factor receptor Kit (KIT, Homo sapiens, UniProt P10721, D816V)
KIT: Mast/stem cell growth factor receptor Kit (KIT, Homo sapiens, UniProt P10721)

C#Cc1cnc(Nc2ccnc(CO)c2)nc1Nc1ccccc1S(C)(=O)=NC#N (stereo not drawn) — remaining signal (KIT T670I/V559D; cell-free assay; 1 µM): 79%
CCCCC(=O)Nc1ccc(-c2ccc3ncn(CCC)c(=O)c3c2)cn1 — remaining binding (KIT autoinhibited; binding, competition with immobilised ligand; 0.5 µM): 97%
Cc1ccc(NC(=O)c2ccnc(C(F)(F)F)c2)cc1-c1cc(OCCO)nc(N2CCOCC2)c1 — remaining binding (Mast/stem cell growth factor receptor Kit (KIT, Homo sapiens, UniProt P10721, D816H); binding; 1 µM): 99%
CO[C@@H]1[C@H](N(C)C(=O)c2ccccc2)C[C@H]2O[C@]1(C)n1c3ccccc3c3c4c(c5c6ccccc6n2c5c31)C(=O)NC4 — inhibition (KIT D816V; enzyme activity, inhibitor; 1 µM): 96%
COc1ccc2oc(-c3ccc4nc(N)oc4c3)c/c(=N\c3ccccc3NC(=O)CCN)c2c1 — remaining binding (KIT; binding; 1 µM): 111%
CC#CC(=O)N1CCC[C@H]1c1nc(-c2ccc(C(=O)Nc3ccccn3)cc2)c2c(N)nccn12 — inhibition (Mast/stem cell growth factor receptor Kit (KIT, Homo sapiens, UniProt P10721, V559D/V654A); enzyme activity, inhibitor; 1 µM): 0%
COc1ccc2[nH]c3c4[nH]c5ccc(OC)cc5c4c4c(c3c2c1)C(=O)NC4=O — remaining binding (Mast/stem cell growth factor receptor Kit (KIT, Homo sapiens, UniProt P10721, V559D); binding; 1 µM): 9%
C1=C/COCc2cc(ccc2OCCN2CCCC2)Nc2nccc(n2)-c2cccc(c2)COC/1 — remaining binding (KIT autoinhibited; binding; 0.1 µM): 17%
CN1CCN(C(=O)c2ccc(NC(=O)Nc3ccc(N(C)c4ccnc(Nc5ccc(CS(C)(=O)=O)cc5)n4)cc3)cc2)CC1 — remaining binding (KIT; binding, competition with immobilised ligand; 1 µM): 0%
C=CC(=O)N1CCC([C@@H]2CCNc3c(C(N)=O)c(-c4ccc(Oc5ccccc5)cc4)nn32)CC1 — inhibition (Mast/stem cell growth factor receptor Kit (KIT, Homo sapiens, UniProt P10721, L576P); enzyme activity, inhibitor; 1 µM): 5%
C[C@H]1CC[C@H](n2c3cnccc3c3cnc(Nc4ccc5c(n4)CCN(C(=O)CO)C5)nc32)CC1 — remaining signal (KIT D816V; cell-free assay; 1 µM): 3.6%
N#Cc1ccc(NC(=O)Nc2ccccc2)cc1 — remaining binding (KIT T670I/V559D; cell-free assay, competition with immobilised ligand; 25 µM): 57%
